# Assay outcomes (PubChem)
# The sample as a whole holds a higher share of hits than the screen did.
# INS promoter act = TRM-6 insulin promoter activation; TRM-6 cells (human fetal islet line), insulin promoter eGFP reporter, imaging; plate-scaled: unstimulated 0, stimulated control 100; activation, % at 2 µM; hit rate 0.81% among 130,000;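 active = activation at 2 µM above a set limit, confirmed on inspection of the cell images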;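 also: share of cells whose green reporter signal exceeds an intensity cutoff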
#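 Assay system: TRM-6 human fetal islet cells, insulin promoter–eGFP reporter; Also added: 0.75 µM tamoxifen as reporter inducer; Schedule: 15 h tamoxifen pre-treatment, 48 h compound treatment at 37 °C; Signal: fixed-cell fluorescence microscopy, eGFP plus Hoechst; Read-out: percent activation from GFP-positive cell fraction; Control set: stimulated and unstimulated wells.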
# * = called active by the depositor; [ ] = dose if it differs, or a comment.
SMILES,INS promoter act
CC1(C)COC(Nc2ccc(Cl)cc2)=N1,5.4
O=P(O)(O)Cc1ccccc1OP(=O)(c1ccccc1)c1ccccc1,0.0
Cc1ccc2c(c1)N(CCC(=O)N1CCC3(CC1)OCCO3)C(=O)CO2,7.7
O=C(c1ccc2c(c1)OCO2)C1CCCN(Cc2ccccn2)C1 (configuration not stated),-6.7
Brc1ccc(C2N3CCCN23)cc1 (configuration not stated),508.3*
O=c1c2ccccc2nc(SCC2CCCCO2)n1-c1ccccc1 (configuration not stated),366.7*
C=CCC1(CN2CCCCCC2=O)C(=O)NC(=O)NC1=O,118.2
O=C(Cc1ccccc1)OC(COCc1ccccc1)CN1CCOCC1 (configuration not stated),216.7
N=C1c2ccccc2CN1NC(=O)c1ccc(Br)cc1,-7.7
Clc1cccc(Cl)c1CN1CCN(c2ccccc2)CC1,8.6
CC1(C)C(C(=O)NN2C(=O)c3ccccc3C2=O)C1(C)C,-3.3
CCN1/C(=C\C=C\C2=[N+](CC)c3ccccc3C2(C)C)C(C)(C)c2ccccc21,257.1*[toxic and fluoresces]
Nc1ccncc1,-4.8
CSc1ncc(Cl)c(C(=O)O)n1,9.7
Cc1ccc(CS(=O)(=O)CCC(=O)N2CCC3(CC2)OCCO3)cc1,8.6
COc1ccccc1Cn1c(SCC(=O)C(C)(C)C)nc2cc(C(=O)N3CCC4(CC3)OCCO4)ccc2c1=O,0.0
Cc1ccc(Cn2nc(C)c(C=O)c2Cl)cc1,-9.5
CC(C)(C)c1ccc(O)c(CN2CCN(c3ccccc3)CC2)c1,-82.3
CCCC(=O)OCC[N+](C)(C)C,-9.1
Cc1cc(NC(=O)CCl)no1,-6.7
CC(C)n1cc(C(=O)N(CC(=O)NC(C)(C)C)Cc2ccccc2)cn1,138.9
O=c1c2ccccc2[se]n1-c1ccccc1,0.0
CCCCOC(=O)C1=C(N)OC2=C(C(=O)CCC2)[C@]12C(=O)N(C)c1ccccc12,3.6
O=C(c1cc(-c2ccccc2)on1)N1CCC2(CC1)OCCO2,0.0
O=C(/C=C/C=C/c1ccccc1)CC1(O)C(=O)Nc2ccccc21 (configuration not stated),-2.3
CCP(=S)(CC)c1ccc(N(C)C)cc1,396.3*
O=C(N/N=C\C1C(=O)NC(=S)N(c2ccccc2)C1=O)c1ccc(O)cc1 (configuration not stated),0.0
Cc1ccc(S(=O)(=O)CC(C)(O)C(=O)Nc2cccc(C(F)(F)F)c2)cc1 (configuration not stated),212.5*
C=Cc1ccc(Cn2c(C(=O)O)c(C=O)c3ccccc32)cc1,-5.9
COc1ccc(N=C2SCCCN2C)cc1,512.5*
